Molecules are shown by their SMILES.

For orientation: GI50 means the concentration giving 50% growth inhibition. Lower therefore signals greater sensitivity of the cells.

Assay type in all cases: functional
Common to all, as to settings: Homo sapiens

One experiment deals with HCT-116. The experiment in a line: The compound was evaluated for cytotoxicity against colon cancer cell line HCT116. The procedure, abridged:
(§1)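 Tested within a panel of about 51 human cancer cell lines covering leukemia, non-small-cell lung and other tumour types. The value reported is GI50, the concentration giving 50% growth inhibition.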

In another experiment the test system is LOX IMVI. The experiment in a line: The compound was evaluated for cytotoxicity against melanoma cell line LOX-IMVI. The procedure, abridged: as §1
Another experiment deals with MCF7. In words: The compound was evaluated for cytotoxicity against breast cancer cell line MCF-7. The method, boiled down:
as §1

The next experiment concerns OVCAR-5. The experiment in a line: The compound was evaluated for cytotoxicity against ovarian cancer cell line OVCAR-5. The procedure, abridged:
as §1

In the next experiment the test system is PC-3. In words: The compound was evaluated for cytotoxicity against prostate cancer cell line PC-3. The method, boiled down: as §1
The subject of a further experiment is SN12C. In words: The compound was evaluated for cytotoxicity against renal cancer cell line SN12C. The method, boiled down: as §1
In another experiment the test system is SF-539. In words: The compound was evaluated for cytotoxicity against CNS cancer cell line CNS SF-539. The procedure, abridged:
as §1

For a further experiment, the system named is NCI-H522. In words: The compound was evaluated for cytotoxicity against lung cancer cell line NCI-H522. The procedure, abridged: as §1

Consider `C[C@H]1CC[C@H]2C(CN3CCCC3)C(=O)O[C@H]2[C@]2(C)C(=O)CC(N3CCCC3)[C@@H]12` (some centres undefined), for which the GI50 amounted to 3.8 µM in the experiment with HCT-116; 3.3 µM with LOX IMVI; 4.2 µM in the experiment on MCF7; 6.3 µM in the experiment with OVCAR-5; 20 µM in the experiment with PC-3; 11 µM with SN12C. The GI50 was 9.1 µM in the experiment with SF-539 and 1.8 µM in the experiment with NCI-H522.
On to `C[C@H]1CC[C@H]2C(CN3CCCCC3)C(=O)O[C@H]2[C@]2(C)C(=O)CC(N3CCCCC3)[C@@H]12` (some centres undefined), for which the GI50 in the experiment with HCT-116 came to 1.8 µM; in the experiment with LOX IMVI, 3.6 µM; in the experiment on MCF7, 4.7 µM; in the experiment with OVCAR-5, 22 µM; with PC-3 it was 8.5 µM; in the experiment with SN12C, 8.1 µM. Besides, the results for the GI50 in the experiment with SF-539 and in the experiment with NCI-H522 were 5.4 µM and 1.1 µM, respectively.
In the case of `C=C1C(=O)O[C@@H]2[C@H]1CC[C@H](C)[C@@H]1C=CC(=O)[C@@]21C` [AMBROSIN], the GI50 in the experiment on HCT-116 came to 1.8 µM; with LOX IMVI it was 2.2 µM; in the experiment on MCF7, 3.9 µM; in the experiment on OVCAR-5 it was 4.9 µM; with PC-3, 4.5 µM; in the experiment with SN12C it was 3.4 µM. In addition, the GI50 is 2.9 µM in the experiment with SF-539 and 1 µM in the experiment with NCI-H522.
